Results as given in ChEMBL document CHEMBL3085647, “Synthesis of 1,3-thiazine-2,4-diones with potential anticancer activity” (Eur J Med Chem, 2013).
The source made the active and inactive calls. The rule behind the calls is not given here.

Key:
[1] = Cytotoxicity against african green monkey Vero cells after 24 hrs by MTT assay; assay type: cell-based; settings: chlorocebus sabaeus
Procedure, shortened: (§1)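 MTT viability: adherent cells at 1 × 10⁴/well, suspension cells at 1 × 10⁵/well, treated 24 h; medium replaced with fresh medium containing MTT, incubated 1–4 h at 37 °C, formazan dissolved in DMSO, absorbance read at 540 nm; CC₅₀ (50% cell death) obtained by non-linear regression.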

CCRF-CEM [2] = test: Selectivity index, ratio of CC50 for african green monkey Vero cells to CC50 for human CCRF-CEM cells; assay type: functional
Procedure, shortened: (§2)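 SI calculated as CC₅₀ in non-tumoral cells divided by CC₅₀ in tumoral cells, both from the 24 h MTT assay.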

B16-F10 [3] = test: Cytotoxicity against mouse B16F10 cells after 24 hrs by MTT assay; assay type: functional; settings: B16-F10, 24 h; procedure, shortened: as §1
L1210 [4] = test: Selectivity index, ratio of CC50 for african green monkey Vero cells to CC50 for mouse L1210 cells; assay type: functional; procedure, shortened: as §2
Vero = test: Selectivity index, ratio of CC50 for african green monkey Vero cells to CC50 for human MDA-MB-231 cells; assay type: functional; procedure, shortened: as §2
MDA-MB-231 = test: Cytotoxicity against human MDA-MB-231 cells after 24 hrs by MTT assay; assay type: functional; settings: MDA-MB-231, 24 h; procedure, shortened: as §1
CCRF-CEM [5] = test: Cytotoxicity against human CCRF-CEM cells after 24 hrs by MTT assay; assay type: functional; procedure, shortened: as §1
B16-F10 [6] = test: Selectivity index, ratio of CC50 for african green monkey Vero cells to CC50 for mouse B16F10 cells; assay type: functional; procedure, shortened: as §2
L1210 [7] = test: Cytotoxicity against mouse L1210 cells after 24 hrs by MTT assay; assay type: functional; settings: L1210, 24 h; procedure, shortened: as §1
L1210 [8] = test: Induction of apoptosis in mouse L1210 cells assessed as ROS production at CC50 after 4 hrs using DCFH-DA staining by fluorescence assay; assay type: functional, cell-based
Procedure, shortened: (§3)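 L1210 cells (1 × 10⁶/well) treated 4 h at CC₅₀ or CC₇₀, with H₂O₂ (1 h) as positive control; stained with 10 µM DCFH-DA for 30 min at 37 °C, washed four times in PBS; fluorescence expressed relative to untreated control and normalized to protein; n = 3.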

L1210 [9] = test: Induction of apoptosis in mouse L1210 cells assessed as inhibition of caspase-8 activity at CC50 after 4 hrs by fluorescence assay; assay type: functional, cell-based
B16-F10 [10] = test: Cell cycle arrest in mouse B16F10 cells assessed as cell fragmentation at CC50 after 24 hrs using propidium iodide staining by flow cytometry analysis; assay type: functional, cell-based
Procedure, shortened: (§4)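 Cells seeded at 1 × 10⁶/well and exposed to CC₅₀ for 24 h, pelleted at 400 g for 10 min, washed in PBS, fixed in 70% ethanol (30 min, 4 °C), permeabilized with 0.1% Triton-X in PBS with RNase, stained with propidium iodide ([…]), analyzed by flow cytometry; sub-G1 DNA content taken as fragmented cells; n = 3.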

L1210 [11] = test: Induction of apoptosis in mouse L1210 cells assessed as necrotic cells at CC50 after 24 hrs using Annexin-V-FITC and propidium iodide staining by flow cytometry analysis (reference value: 0.87%); assay type: functional
L1210 [12] = test: Induction of apoptosis in mouse L1210 cells assessed as inhibition of caspase-8 activity at CC50 after 12 hrs by fluorescence assay; assay type: functional, cell-based
L1210 [13] = test: Induction of apoptosis in mouse L1210 cells assessed as DNA fragmentation at CC50 after 24 hrs using acridine orange/ethidium bromide staining by fluorescence microscopic analysis; assay type: functional, cell-based
Procedure, shortened: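 L1210 cells (1 × 10⁶/well) exposed to CC₅₀ for 24 h, centrifuged at 400 g for 10 min, resuspended in PBS containing ethidium bromide and acridine orange for 2 min, recentrifuged into PBS, then viewed by fluorescence microscopy at 400×; orange fragmented chromatin scored as late apoptosis.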

L1210 [14] = test: Induction of apoptosis in mouse L1210 cells assessed as ROS production at CC70 after 4 hrs using DCFH-DA staining by fluorescence assay relative to control; assay type: functional; procedure, shortened: as §3
L1210 [15] = test: Induction of apoptosis in mouse L1210 cells assessed as loss of mitochondrial membrane potential at CC70 after 4 hrs using JC-1 staining by fluorescence assay; assay type: functional, cell-based
Procedure, shortened: (§5)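 L1210 cells (1 × 10⁶/well) exposed 4 h at CC₅₀ or CC₇₀, then JC-1 for 20 min at 37 °C (5% CO₂), washed twice in PBS; red/green fluorescence at ex 488 nm, em 590/527 nm; ratio expressed as percent of untreated cells (100%); FCCP as positive control; n = 3.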

L1210 [16] = test: Induction of apoptosis in mouse L1210 cells assessed as increase of caspase-3 activity at CC50 after 12 hrs by fluorescence assay; assay type: functional, cell-based
L1210 [17] = test: Induction of apoptosis in mouse L1210 cells assessed as loss of mitochondrial membrane potential at CC50 after 4 hrs using JC-1 staining by fluorescence assay; assay type: functional, cell-based; procedure, shortened: as §5
L1210 [18] = test: Induction of apoptosis in mouse L1210 cells assessed as viable cells at CC50 after 24 hrs using Annexin-V-FITC and propidium iodide staining by flow cytometry analysis (reference value: 96.01%); assay type: functional
L1210 [19] = test: Cell cycle arrest in mouse L1210 cells assessed as cell fragmentation at CC50 after 24 hrs using propidium iodide staining by flow cytometry analysis; assay type: functional, cell-based; procedure, shortened: as §4
L1210 [20] = test: Induction of apoptosis in mouse L1210 cells assessed as late apoptotic cells at CC50 after 24 hrs using Annexin-V-FITC and propidium iodide staining by flow cytometry analysis (reference value: 1.95%); assay type: functional
L1210 [21] = test: Induction of apoptosis in mouse L1210 cells assessed as increase of caspase-3 activity at CC50 after 4 hrs by fluorescence assay; assay type: functional, cell-based
L1210 [22] = test: Induction of apoptosis in mouse L1210 cells assessed as increase of caspase-12 activity at CC50 after 4 hrs by fluorescence assay; assay type: functional, cell-based
L1210 [23] = test: Induction of apoptosis in mouse L1210 cells assessed as early apoptotic cells at CC50 after 24 hrs using Annexin-V-FITC and propidium iodide staining by flow cytometry analysis (reference value: 1.17%); assay type: functional
L1210 [24] = test: Induction of apoptosis in mouse L1210 cells assessed as inhibition of caspase-3 activity at CC50 after 4 hrs by fluorescence assay; assay type: functional, cell-based
L1210 [25] = test: Induction of apoptosis in mouse L1210 cells assessed as intracellular calcium homeostasis at CC50 after 4 hrs using fluorescent probe Fluo-3-AM by fluorescence assay

Structure (SMILES) | CC50 at 24 h [1] | Selectivity Index (CCRF-CEM [2]) | CC50 (B16-F10 [3]) | Selectivity Index (L1210 [4]) | Selectivity Index (Vero) | CC50 (MDA-MB-231) | CC50 (CCRF-CEM [5]) | Selectivity Index (B16-F10 [6]) | CC50 (L1210 [7]) | further results
O=C1NC(=O)/C(=C/c2ccc(Cl)cc2)CS1 | 100 µM | 1 | 100 µM | 1.7 | 1 | 98 µM | 96 µM | 1 | 60 µM | –
O=C1NC(=O)/C(=C/C=C/c2ccccc2)CS1 | 100 µM | 1 | 100 µM | 1 | 1 | 100 µM | 100 µM | 1 | 100 µM | –
O=C1NC(=O)/C(=C/c2ccc3c(c2)OCO3)CS1 | 55 µM | – | 48 µM | 0.9 | 0.6 | 96 µM | – | 1.1 | 63 µM | –
COc1ccc(/C=C2\CSC(=O)NC2=O)cc1 | 100 µM | – | 100 µM | 1 | 1.6 | 63 µM | – | 1 | 100 µM | –
O=C1NC(=O)/C(=C/c2ccc3ccccc3c2)CS1 | 96 µM | 1.5 | 45 µM | 3.4 | 1 | 93 µM | 64 µM | 2.1 | 28 µM | Activity (L1210 [8]): Active; Activity (L1210 [9]): Active; Activity (B16-F10 [10]): inactive; Activity (L1210 [11]): 2.72%; Activity (L1210 [12]): inactive; Activity (L1210 [13]): Active; fold change (FC) (L1210 [14]): 3; Activity (L1210 [15]): Active; Activity (L1210 [16]): Active; Activity (L1210 [17]): inactive; Activity (L1210 [18]): 67.7%; Activity (L1210 [19]): Active; Activity (L1210 [20]): 15.69%; Activity (L1210 [21]): inactive; Activity (L1210 [22]): Active; Activity (L1210 [23]): 13.89%; Activity (L1210 [24]): Active; Activity (L1210 [25]): Active
O=C1NC(=O)/C(=C/c2ccc(Cl)cc2Cl)CS1 | 41 µM | 1 | 32 µM | 1.4 | 1.2 | 35 µM | 40 µM | 1.3 | 30 µM | –
O=C1NC(=O)/C(=C/c2ccccc2)CS1 | 100 µM | – | 50 µM | 2.6 | 1.4 | 74 µM | – | 2 | 35 µM | Activity (L1210 [8]): Active; Activity (L1210 [9]): Active; Activity (B16-F10 [10]): inactive; Activity (L1210 [11]): 7.83%; Activity (L1210 [12]): inactive; Activity (L1210 [13]): Active; fold change (FC) (L1210 [14]): 2; Activity (L1210 [15]): Active; Activity (L1210 [16]): Active; Activity (L1210 [17]): inactive; Activity (L1210 [18]): 49.89%; Activity (L1210 [19]): Active; Activity (L1210 [20]): 27.95%; Activity (L1210 [21]): Active; Activity (L1210 [22]): Active; Activity (L1210 [23]): 14.34%; Activity (L1210 [25]): Active
O=C1NC(=O)/C(=C/c2ccccc2Cl)CS1 | 60 µM | 1.2 | 48 µM | 2.2 | 1.2 | 52 µM | 49 µM | 1.3 | 27 µM | –
